Reference: ChEMBL document CHEMBL3763144, “Optimization of a Novel Series of Ataxia-Telangiectasia Mutated Kinase Inhibitors as Potential Radiosensitizing Agents” (J Med Chem, 2016)

Experiments:
[1] = Stability of the compound in phosphate buffered saline assessed as compound stability time at pH 3 by UPLC-MS analysis; format: physicochemical; conditions: buffer
[2] = Cmax in C57BL/6 mouse at 20 mg/kg, iv by UPLC-MS analysis; format: ADME, organism-based; design: dose 20 mg/kg, route intravenous; conditions: in vivo
Procedure, shortened: (§1)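 Female C57BL/6 mice, 22-27 g; single tail-vein injection at 10 or 20 mg/kg (vehicle groups at 0) in EtOH/PPG/PBS pH 7.4 5/45/50 with HβCD 10 mM and 5% DMSO, 4 ml/kg. Blood taken at 5, 15, 30 min, 1, 4, 24 h, one mouse per time point, and at 48 h. EDTA plasma mixed with acetonitrile containing warfarin internal standard; UPLC/MS quantitation by peak-area ratio.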

[3] = Intrinsic clearance in rat liver microsomes after 0.5 to 4 hrs by UPLC-MS analysis; format: ADME; conditions: read-out: CLH
[4] = Half life in dog liver microsomes by UPLC-MS analysis; format: ADME, Canis lupus familiaris
[5] = Intrinsic clearance in dog liver microsomes after 0.5 to 4 hrs by UPLC-MS analysis; format: ADME, Canis lupus familiaris; conditions: read-out: CLH
[6] = Half life in rat liver microsomes by UPLC-MS analysis; format: ADME
Plasma [7] = experiment: Stability in mouse plasma assessed as compound stability time by UPLC-MS analysis; format: ADME, cell-free
[8] = Half life in human liver microsomes by UPLC-MS analysis; format: ADME
[9] = Permeability of the compound at 10 uM after 30 mins by PAMPA; format: ADME; conditions: read-out: permeability
[10] = Stability of the compound in phosphate buffered saline assessed as compound stability time at pH 5 by UPLC-MS analysis; format: physicochemical; conditions: buffer
[11] = Intrinsic clearance in CD-1 mouse liver microsomes after 0.5 to 4 hrs by UPLC-MS analysis; format: ADME; conditions: read-out: CLH
Plasma [12] = experiment: Stability in human plasma assessed as compound stability time by UPLC-MS analysis; format: ADME, cell-free
[13] = Stability of the compound in phosphate buffered saline assessed as compound stability time at pH 7.4 by UPLC-MS analysis; format: physicochemical; conditions: buffer
[14] = Intrinsic clearance in human liver microsomes after 0.5 to 4 hrs by UPLC-MS analysis; format: ADME; conditions: read-out: CLH
[15] = Half life in CD-1 mouse liver microsomes by UPLC-MS analysis; format: ADME
Mus musculus [16] = species on record: Mus musculus; experiment: Drug level in C57BL/6 mouse treated with 1-(6,7-Dimethoxyquinazolin-4-yl)-3-(pyridin-2-yl)-1H-1,2,4-triazol-5-amine by qualitative tandem mass spectrometric analysis; format: ADME, organism-based; conditions: in vivo
Plasma [17] = experiment: Stability in rat plasma assessed as compound stability time by UPLC-MS analysis; format: ADME, cell-free
[18] = Half life in C57BL/6 mouse at 20 mg/kg, iv by UPLC-MS analysis; format: ADME, organism-based; conditions: in vivo; procedure, shortened: as §1
Mus musculus [19] = species on record: Mus musculus; experiment: Drug metabolism in C57BL/6 mouse assessed as 4-(5-amino-3-(pyridin-2-yl)-1H-1,2,4-triazol-1-yl)quinazoline-6,7,8-triol formation by qualitative tandem mass spectrometric analysis; format: ADME, organism-based; conditions: in vivo
[20] = Clearance in C57BL/6 mouse at 10 mg/kg, iv; format: ADME, organism-based; conditions: in vivo; procedure, shortened: as §1
[21] = Half life of the compound in aqueous buffer; format: physicochemical
Mus musculus [22] = species on record: Mus musculus; experiment: Drug metabolism in C57BL/6 mouse assessed as 4-(5-amino-3-(pyridin-2-yl)-1H-1,2,4-triazol-1-yl)-7-methoxyquinazolin-6-ol formation by qualitative tandem mass spectrometric analysis; format: ADME, organism-based; conditions: in vivo
[23] = Half life in C57BL/6 mouse at 10 mg/kg, iv; format: ADME, organism-based; conditions: in vivo; procedure, shortened: as §1
[24] = Tmax in C57BL/6 mouse at 20 mg/kg, iv by UPLC-MS analysis; format: ADME, organism-based; conditions: in vivo
Procedure, shortened: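 Female C57BL/6 mice (22-27 g) received a single tail-vein injection at 4 ml/kg in 5/45/50 EtOH/PPG/PBS (pH 7.4) with 10 mM HβCD and 5% DMSO. Groups were 0, 10 and 20 mg/kg. Blood was drawn retro-orbitally at 5, 15, 30 min, 1, 4, 24 and 48 h into EDTA. Plasma was precipitated with acetonitrile containing 2 uM warfarin as internal standard and quantified by UPLC/MS from the analyte/internal-standard peak-area ratio.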

Mus musculus [25] = species on record: Mus musculus; experiment: Drug metabolism in C57BL/6 mouse assessed as (2S,3S,4S,5R,6S)-6-(4-(5-amino-3-(pyridin-2-yl)-1H-1,2,4-triazol-1-yl)-7-methoxyquinazolin-6-yloxy)-3,4,5-trihydroxytetrahydro-2H-pyran-2-carboxylic acid formation by qualitative tandem mass spectrometric analysis; format: ADME, organism-based; conditions: in vivo

Row | Stability [1] [h] | Cmax [2] [µM] | CLint scaled [3] [mL/min/kg] | half-life [4] [h] | CLint scaled [5] [mL/min/kg] | half-life [6] [h] | Stability (Plasma [7]) [h] | half-life [8] [h] | Papp at 0.5 h, 10 µM [9] [×10⁻⁶ cm/s] | Stability [10] [h] | CLint scaled [11] [mL/min/kg] | Stability (Plasma [12]) [h] | Stability [13] [h] | CLint scaled [14] [mL/min/kg] | half-life [15] [h] | Drug metabolism (Mus musculus [16]) | Stability (Plasma [17]) [h] | also measured | SMILES
1 | > 48 | 5.8 | < 11.7 | > 4 | < 8.3 | > 4 | > 48 | 1.6 | 16.6 | > 48 | 22.9 | > 48 | > 48 | 12.9 | 2.4 |  |  |  | COCCOc1cc2ncnc(-n3nc(-c4ccccn4)nc3N)c2cc1OCCOC
2 |  |  |  |  |  |  |  |  |  |  |  |  |  |  |  | metabolite_detected |  |  | COc1cc2ncnc(-n3nc(-c4ccccn4)nc3N)c2cc1O
3 | > 24 | 9.5 | < 11.7 | > 4 | < 8.3 | > 4 | > 48 | > 4 | 196 | > 24 | 27.1 | > 48 | > 24 | < 5.2 | 2 |  | > 24 | half-life [18]: 19 h | COCCOc1cc2c(-n3nc(-c4ccccn4)nc3N)ncnc2cc1OC
4 |  |  |  |  |  |  |  |  |  |  |  |  |  |  |  | metabolite_detected |  |  | Nc1nc(-c2ccccn2)nn1-c1ncnc2c(O)c(O)c(O)cc12
5 | > 48 | 4 | 57.8 | 0.6 | 52.5 | 0.8 | > 48 | 3.4 | 95.9 | > 48 | 61.7 | > 48 | > 48 | 6.1 | 0.9 |  | 19 | Drug metabolism (Mus musculus [19]): metabolite_detected; clearance [20]: 2.67 mL/min; half-life [21]: > 48 h; Drug metabolism (Mus musculus [22]): metabolite_detected; half-life [23]: 1 h; Tmax [24]: 5 min; Drug metabolism (Mus musculus [25]): metabolite_detected | COc1cc2ncnc(-n3nc(-c4ccccn4)nc3N)c2cc1OC
6 |  |  |  |  |  |  |  |  |  |  |  |  |  |  |  | metabolite_detected |  |  | COc1cc2ncnc(-n3nc(-c4ccccn4)nc3N)c2cc1O[C@@H]1O[C@H](C(=O)O)[C@@H](O)[C@H](O)[C@H]1O
7 | > 24 |  | 45.1 | > 4 | < 7.9 | 1 | > 24 | 1.1 | 432 | > 24 | 329 | > 24 | > 24 | 18.8 | 0.2 |  | > 24 |  | COc1cc2ncnc(-n3nc(-c4ccccn4)nc3N)c2cc1OCCCNC(=O)OC(C)C
